The nature of data set [1]: Selectivity index, ratio of CC50 for mouse NCTC-929 cells to IC50 for Leishmania infantum MHOM/BR/1972/LD amastigote forms infected in BALB/c mouse macrophages. It counts as functional.
The nature of data set [2]: Selectivity index, ratio of CC50 for mouse NCTC-929 cells to IC50 for Trypanosoma cruzi Y trypomastigote form infected in monkey LLC-MK2 cells. It counts as functional.
Data set [3] concerns Leishmania infantum. Nature of the data set: Antileishmanial activity against Leishmania infantum MHOM/BR/1972/LD amastigote forms infected in BALB/c mouse peritoneal macrophages assessed as reduction in parasite viability after 120 hrs by giemsa staining based light microscopy. Type of data set: functional. Put shortly: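 BALB/c peritoneal macrophages seeded at 1×10^5/well for 24 h, then infected with hamster spleen-derived amastigotes (1:10 macrophage:amastigote, 24 h, 37 °C, 5% CO2). Compound exposure for 120 h, highest 100 μM. Cells MeOH-fixed and Giemsa-stained; infected macrophages counted out of 400 cells. IC50 from sigmoidal dose-response; at least two independent assays.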

The subject of data set [4] is Leishmania infantum. Nature of the data set: Antileishmanial activity against Leishmania infantum MHOM/BR/1972/LD promastigote forms […] assessed as reduction in parasite viability after 48 hrs by MTT assay. It counts as functional. Put shortly: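 Late-growth-phase promastigotes (passage 5) seeded at 1×10^6/well in M-199. Compounds dissolved in DMSO, tested up to 100 μM, 48 h at 24 °C. Viability by MTT, OD 570 nm, against drug-free (100%) and cell-free blank wells; 0.5% DMSO control. IC50 from sigmoidal dose-response curves; ≥2 independent assays.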

The nature of data set [5]: Cytotoxicity against mouse NCTC-929 cells assessed as decrease in cell viability after 48 hrs by MTT assay. It counts as toxicity. In a few lines: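 NCTC clone 929 murine cells seeded at 6×10^4/well. Compound up to 150 μM for 48 h at 37 °C, 5% CO2. Viability read by MTT. CC50 from sigmoidal dose-response; mean of at least two independent experiments.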
The subject of data set [6] is Trypanosoma cruzi. Nature of the data set: Antitrypanosomal activity against Trypanosoma cruzi Y trypomastigote forms infected in monkey LLC-MK2 cells assessed as reduction in parasite viability after 24 hrs by resazurin assay. It counts as functional, cell-based. Particulars: LLC-MK2, 24 h. Put shortly: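 Y-strain trypomastigotes from LLC-MK2 cultures seeded at 1×10^6/well in RPMI-1640. Compounds up to 150 μM, 24 h at 37 °C, 5% CO2. Viability by resazurin (0.011% in PBS), read at 570 nm against drug-free and cell-free wells; 0.5% DMSO control. IC50 by sigmoidal dose-response curve fitting.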

Data set [7] concerns Trypanosoma cruzi. Put plainly: Potency index, ratio of benznidazole IC50 to compound IC50 for Trypanosoma cruzi Y trypomastigote forms infected in monkey LLC-MK2 cells. Type of data set: functional.

For the molecule `CCCCCCCCCc1cc(CCCO)nc(N)n1`, the “Ratio CC50/IC50” value in data set [1] is listed as 8; in data set [2], 5. Also, the IC50 in data set [3] is 5 µM; in data set [4], 42 µM; in data set [6], 8 µM. Moreover, the 50% cytotoxic concentration (CC50) at 48 h in data set [5] was determined as 42 µM.

On to `C[C@@H]1C[C@@H]2CC[C@@H]3C[C@H](CCCCO[Si](C(C)(C)C)(C(C)(C)C)C(C)(C)C)NC(=[NH+]1)N32.F[B-](F)(F)F`, for which the “Ratio CC50/IC50” value stood at 4 in data set [1] and 16 in data set [2]. Besides, the IC50 came out at 18 µM in data set [3], 7 µM in data set [4] and 4 µM in data set [6]. Also, the CC50 at 48 h in data set [5] turned out to be 65 µM.

In the case of `CCCCCCCC(=O)OCCCC[C@H]1C[C@H]2CC[C@H]3C[C@@H](C)[NH+]=C(N1)N23.F[B-](F)(F)F`, the “Ratio CC50/IC50” value in data set [2] is given as 12. Further, the IC50 was more than 100 µM in data set [3], 53 µM in data set [4] and 8 µM in data set [6]. In addition, the CC50 at 48 h in data set [5] is 100 µM.

On to `C1CC[C@]2(C[C@H]3CC[C@H]4C[C@@]5(CCCCO5)[NH+]=C(N2)N34)OC1.F[B-](F)(F)F`, for which the “Ratio CC50/IC50” value in data set [1] was more than 19. Also, the half-inhibitory concentration (IC50) in data set [3] was 8 µM; in data set [4] it was more than 100 µM; in data set [6], more than 100 µM. Moreover, the CC50 at 48 h in data set [5] is more than 150 µM.

Regarding `CCCC(=O)OCCCC[C@H]1C[C@H]2CC[C@H]3C[C@@H](C)[NH+]=C(N1)N23.F[B-](F)(F)F`, the “Ratio CC50/IC50” value in data set [2] was more than 2. The IC50 was more than 100 µM in data set [3], more than 100 µM in data set [4] and 49 µM in data set [6]. Moreover, the CC50 at 48 h in data set [5] is more than 150 µM.

Consider `CCCCCCCCC[C@@H]1C[C@@H]2CC[C@H]3C(C(=O)O)[C@@H](C)N=C(N1)N23.O=C(O)C(F)(F)F` (single isomer, unassigned; 15), for which the “Ratio CC50/IC50” value in data set [1] was found to be 3; in data set [2], 0.9. The IC50 in data set [3] came to 24 µM; in data set [4], 57 µM; in data set [6], 79 µM. The CC50 at 48 h in data set [5] was 70 µM.

Regarding `C=CCOC(=O)C1=C(CCCCC[C@@H](C)O[Si](C(C)(C)C)(C(C)(C)C)C(C)(C)C)NC2=[N+]3[C@H](CC[C@@H]13)C[C@H](C)N2.CC(=O)[O-]`, the “Ratio CC50/IC50” value in data set [1] worked out at 3; in data set [2], 2. For the same molecule, the “Ratio IC50” value in data set [7] came to 17. For the same molecule, the IC50 in data set [3] was 0.8 µM; in data set [4], more than 100 µM; in data set [6] it was 0.9 µM. The CC50 at 48 h in data set [5] turned out to be 2 µM.

As to `CCCCCC(=O)OCCCC[C@H]1C[C@H]2CC[C@H]3C[C@@H](C)[NH+]=C(N1)N23.F[B-](F)(F)F`, the “Ratio CC50/IC50” value in data set [2] is more than 7. Moreover, the IC50 in data set [3] is more than 100 µM; in data set [4], 109 µM; in data set [6], 22 µM. Further, in data set [5], the CC50 at 48 h is more than 150 µM.

As to `C[C@H](O)CCCCC[C@@H]1C[C@H]2CC[C@H]3C[C@@H](C)NC(=[NH+]1)N23.F[B-](F)(F)F`, the “Ratio CC50/IC50” value in data set [1] is listed as more than 3. In addition, the IC50 is 49 µM in data set [3], more than 100 µM in data set [4] and more than 100 µM in data set [6]. In addition, the CC50 at 48 h in data set [5] is more than 150 µM.

For `CC(=O)OCCCC[C@H]1C[C@H]2CC[C@H]3C[C@@H](C)[NH+]=C(N1)N23.F[B-](F)(F)F`, the “Ratio CC50/IC50” value in data set [2] is more than 2. The IC50 in data set [3] is more than 100 µM; in data set [4] it was more than 100 µM; in data set [6], 88 µM. The CC50 at 48 h in data set [5] was more than 150 µM.

For the molecule `C[C@@H]1C[C@@H]2CC[C@@H]3C[C@H](CCCCO)NC(=N1)N32`, the IC50 in data set [3], in data set [4] and in data set [6] was more than 100 µM each time. In data set [5], the CC50 at 48 h was more than 150 µM.

Regarding `O=C(Cn1ccnc1[N+](=O)[O-])NCc1ccccc1` [BENZNIDAZOLE], the “Ratio CC50/IC50” value in data set [2] is reported as more than 9. Besides, the CC50 at 48 h in data set [5] is more than 150 µM. Further, the IC50 in data set [6] is 16 µM.

For `CCCCCCCCCC(=O)OCCCC[C@H]1C[C@H]2CC[C@H]3C[C@@H](C)[NH+]=C(N1)N23.F[B-](F)(F)F`, the “Ratio IC50” value in data set [7] was 4. Further, the “Ratio CC50/IC50” value in data set [2] was 28. For the same molecule, the figures for the IC50 in data set [3], in data set [4] and in data set [6] were more than 100 µM, 59 µM and 4 µM, respectively. Moreover, the 50% cytotoxic concentration (CC50) at 48 h in data set [5] stood at 84 µM.

Turning to `CCCCCCCCCCCC(=O)OCCCC[C@H]1C[C@H]2CC[C@H]3C[C@@H](C)[NH+]=C(N1)N23.F[B-](F)(F)F`, in data set [7], the “Ratio IC50” value is 4. Further, the “Ratio CC50/IC50” value in data set [2] was 19. Also, the figures for the IC50 in data set [3], in data set [4] and in data set [6] were more than 100 µM, 48 µM and 4 µM, respectively. Moreover, the half-maximal cytotoxic concentration (CC50) at 48 h in data set [5] amounted to 57 µM.

As for `CC(C)=CCC/C(C)=C/CNC(=N)N.Cl`, the “Ratio CC50/IC50” value in data set [1] is on record as 6; in data set [2], 3. Moreover, the IC50 was determined as 19 µM in data set [3], 9 µM in data set [4] and 35 µM in data set [6]. For the same molecule, the CC50 at 48 h in data set [5] is 116 µM.

On to `CCCCCCCCC[C@@H]1C[C@@H]2CC[C@H]3C(C(=O)O)[C@@H](C)N=C(N1)N23` (single isomer, unassigned; 16), for which, in data set [2], the “Ratio CC50/IC50” value turned out to be 0.9. Moreover, the figures for the IC50 in data set [3], in data set [4] and in data set [6] were more than 100 µM, 47 µM and 69 µM, respectively. For the same molecule, in data set [5], the CC50 at 48 h is 60 µM.

Turning to `C[C@@H]1CCC[C@]2(CCN3CC[C@]4(CCC[C@@H](C)O4)NC3=N2)O1`, the IC50 in data set [3], in data set [4] and in data set [6] was more than 100 µM in each case. In addition, in data set [5], the CC50 at 48 h is more than 150 µM.

As for `CCCCCCCCCCCCCCCCOP(=O)([O-])OCC[N+](C)(C)C` [MILTEFOSINE], the “Ratio CC50/IC50” value in data set [1] was 7. In addition, in data set [3], the IC50 worked out at 17 µM. In addition, the cytotoxic concentration (CC50) at 48 h in data set [5] came out at 122 µM.

Values taken from ChEMBL document CHEMBL3868592, “Analogues of Marine Guanidine Alkaloids Are in Vitro Effective against Trypanosoma cruzi and Selectively Eliminate Leishmania (L.) infantum Intracellular Amastigotes” (J Nat Prod, 2016).
